# Reference: ChEMBL document CHEMBL1155242, “Radiolabeled 5-iodo-3'-O-(17beta-succinyl-5alpha-androstan-3-one)-2'-deoxyuridine and its 5'-monophosphate for imaging and therapy of androgen receptor-positive cancers: synthesis and biological evaluation” (J Med Chem, 2009)
# Columns and labels:
# [1] = test system: OVCAR-3; assay: Cellular uptake in human OVCAR-3 cells expressing androgen receptor at 1.75 uCi/mL; type: ADME, cell-based; details: TDE = time-dependent effect
# How it was run: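 NIH:OVCAR-3 cells in complete RPMI-1640 exposed to the radioligand for 24 h (concentration series) or at 1.75 μCi/mL for set times; medium then replaced and cells cultured further 24–48 h; whole-cell and DNA uptake in cpm/cell.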
# [2] = test system: OVCAR-3; assay: Antitumor activity against human OVCAR-3 cells xenografted in athymic NCr mouse assessed as solid tumor weight in peritoneum at 0.25 mCi, ip administered 31 days after tumor implantation as single bolus dose measured 55 days after implantation by gamma counting in presence of SHBG (Rvb= 1.9 +/- 0.8 g); type: functional
# [3] = test system: Heart; assay: Biodistribution in heart of athymic NCr mouse xenografted with human OVCAR-3 cells assessed per gram of tissue at an average 39.5 uCi/dose, ip administered 9 days after tumor implantation as six fractionated doses every 4 days measured after 2 weeks of last dose by gamma counting; type: ADME, organism-based; details: in vivo, 336 h
# How it was run: (§1)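 OVCAR-3-bearing and healthy athymic mice given fractionated ip doses on the six-dose every-4-days schedule; tissues, tumor and lavaged cells γ-counted at necropsy, %ID/g; DNA-bound 125I in cells measured as cpm/cell.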
# [4] = test system: Lung; assay: Biodistribution in lung of athymic NCr mouse xenografted with human OVCAR-3 cells assessed per gram of tissue at an average 39.5 uCi/dose, ip administered 9 days after tumor implantation as six fractionated doses every 4 days measured after 2 weeks of last dose by gamma counting; type: ADME, organism-based; details: in vivo, 336 h; how it was run: as §1
# [5] = Ratio of drug level in tumor to spleen in athymic NCr mouse xenografted with human OVCAR-3 cells at 180 uCi, ip administered 9 days after tumor implantation as six fractionated doses every 4 days measured after 1.5 hrs by gamma counting; type: ADME, organism-based; details: in vivo
# [6] = Ratio of drug level in tumor to kidney in athymic NCr mouse xenografted with human OVCAR-3 cells at 180 uCi, ip administered 9 days after tumor implantation as six fractionated doses every 4 days measured after 24 hrs by gamma counting; type: ADME, organism-based; details: in vivo
# [7] = Ratio of drug level in tumor to spleen in athymic NCr mouse xenografted with human OVCAR-3 cells at 180 uCi, ip administered 9 days after tumor implantation as six fractionated doses every 4 days measured after 24 hrs by gamma counting; type: ADME, organism-based; details: in vivo
# [8] = test system: OVCAR-3; assay: Cellular uptake in human OVCAR-3 cells xenografted in athymic NCr mouse assessed per gram of cells at 180 uCi, ip administered 9 days after tumor implantation as six fractionated doses every 4 days measured after 12 days by gamma counting; type: ADME, organism-based; details: in vivo, 288 h
# How it was run: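 Mice treated with one, three or six ip doses; nonadherent OVCAR-3 cells lavaged at necropsy, 12 days after last of six doses, and counted; %ID/g decay-corrected; DNA-bound fraction measured.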
# [9] = Ratio of drug level in tumor to uterus in athymic NCr mouse xenografted with human OVCAR-3 cells at 180 uCi, ip administered 9 days after tumor implantation as six fractionated doses every 4 days measured after 24 hrs by gamma counting; type: ADME, organism-based; details: in vivo
# [10] = test system: OVCAR-3; assay: Cytotoxicity against human OVCAR-3 cells expressing androgen receptor assessed as cell survival at 3 uCi/mL after 48 hrs; type: functional
# How it was run: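 NIH:OVCAR-3 cells were grown for 48 h with the 125I-labelled compound, and survival was plotted against the extracellular concentration in μCi/mL.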
# [11] = Stability in rabbit serum assessed as half life at 10 to 20 uCi/mL by size-exclusion HPLC analysis; type: ADME, cell-free, Oryctolagus cuniculus
# How it was run: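 The compound was incubated with rabbit or human serum at ambient temperature, and aliquots were taken at 1, 5 and 24 h. Aliquots were run on size-exclusion HPLC (TSK3000; 0.1 M potassium phosphate/0.1 M Na2SO4, pH 6.8, then an acetonitrile gradient). Extracts were run on C18 reversed-phase HPLC (water/acetonitrile with 0.07% TFA). Half-lives came from a monoexponential fit.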
# [12] = test system: LNCaP; assay: Cellular uptake in single-cell suspension of nonproliferating human LNCAP cells expressing androgen receptor at 0.03 uCi/mL up to 2 hrs by gamma counting; type: ADME, cell-based; details: TDE = time-dependent effect
# How it was run: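 Low-passage LNCaP held as single-cell suspension (non-proliferating) in RPMI-1640 with radioligand at 0.03 or 0.37 μCi/mL; whole-cell and nuclear radioactivity measured over time.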
# [13] = test system: LNCaP; assay: Cellular uptake in proliferating human LNCAP cells expressing androgen receptor after 24 hrs by gamma counting; type: ADME, cell-based
# How it was run: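 Proliferating LNCaP monolayers exposed 24 h to a range of radioligand concentrations; whole-cell uptake measured.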
# [14] = Biodistribution in uterus of athymic NCr mouse xenografted with human OVCAR-3 cells assessed per gram of tissue at 1.12 uCi, ip after 72 hrs by gamma counting; type: ADME, organism-based; details: in vivo
# [15] = Biodistribution in nonadherent tumors in stomach of athymic NCr mouse xenografted with human OVCAR-3 cells at 45 uCi, ip after 72 hrs by gamma counting; type: ADME, organism-based; details: in vivo
# How it was run: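 Athymic NCr-nu/nu mice with ip OVCAR-3; 45 μCi given ip without prior SSKI. Whole-body planar imaging at 72 h with region-of-interest analysis as percent of whole-body activity; peritoneal lavage cells and ascites counted.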
# [16] = Ratio of drug level in tumor to spleen in athymic NCr mouse xenografted with human OVCAR-3 cells at 180 uCi, ip administered 9 days after tumor implantation as six fractionated doses every 4 days measured after 48 hrs by gamma counting; type: ADME, organism-based; details: in vivo
SMILES,Drug uptake [1],Activity [2] [g],Drug uptake [3] [%ID],Drug uptake [4] [%ID],Ratio [5],Ratio [6],Ratio [7],Drug uptake [8] [%ID],Ratio [9],Survival [10] [%],t1/2 [11] [h],Drug uptake [12],Drug uptake [13],Drug uptake [14] [%ID],Drug uptake [15] [%],Ratio [16]
C[C@]12CCC(=O)C[C@@H]1CC[C@@H]1[C@@H]2CC[C@]2(C)[C@@H](OC(=O)CCC(=O)O[C@H]3C[C@H](n4cc([125I])c(=O)[nH]c4=O)O[C@@H]3COP(=O)(O)O)CC[C@@H]12,tde,1.2,0.003,0.008,,,,,,,,,,,,
C[C@]12CCC(=O)C[C@@H]1CC[C@@H]1[C@@H]2CC[C@]2(C)[C@@H](OC(=O)CCC(=O)O[C@H]3C[C@H](n4cc([125I])c(=O)[nH]c4=O)O[C@@H]3CO)CC[C@@H]12,,,,,1,79.1,27.4,0.5,29.9,50,5.7,tde,Dose-dependent effect,1,3.4,24.8
